Yeast growth inh: growth inhibitors of yeast BB579 in restrictive medium, primary screen, yeast lifespan-shortening project, S. cerevisiae; inhibition, % at 10 µM; AID 804, 2007; OD615, 48 h; 140,000 compounds, 0.51% hits;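 active means inhibition above a set limit, 3 SD over the mean compound inhibition, cut at about 44% in these data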
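controls = amphotericin B 10 µg/mL, positive | assay system = DeaD yeast strain BB579 | schedule = 48 h compound exposure at 30 °C after 4 h preincubation | detection = OD615 turbidity measurement | medium = restrictive CSMM-D medium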
RAM inhibit: inhibitors of the yeast RAM network, primary screen, dse1pr::URA3 reporter, 5-FOA selection. S. cerevisiae dse1pr::URA3 reporter, 5-FOA growth OD615, 2 d; analog-sensitive cbk1-as2 kinase mutant strain. inhibition, % at 50 µM. 190,000 compounds, 1.8% hits. AID 868, 2007;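 active means inhibition above a set limit, 3 SD over mean compound inhibition, cut at about 8.4% in these data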;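 further: 0% = DMSO-only wells with no growth and 100% = 10 µM 1-NA-PP1 full growth; inhibition rescues growth on 5-FOA so higher OD means more RAM inhibition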
Yeast life ext: compounds extending yeast replicative lifespan, primary screen, S. cerevisiae, OD615; inhibition of the nicotinamide effect, % at 10 µM; 130,000 compounds, 0.68% hits; S. cerevisiae growth with nicotinamide; deaD strain in restrictive glucose medium;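 active means inhibition above a set limit, placed 3 SD over the median of all compounds, cut at about 26% in these data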;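 further: 0% = nicotinamide-treated wells and 100% = cells grown without nicotinamide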
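System: DeaD-strain S. cerevisiae / Buffer or medium: CSMM-D, restrictive glucose (dextrose) synthetic minimal medium / Probe or stimulus: nicotinamide, 1.5 mM, co-present with compound / Compound: one concentration, 10 µM, DMSO 0.25% / Incubation: 48 h compound exposure at 30 °C, humidified / Technique: optical density (absorbance) at 615 nm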
Measles CPE: compounds protecting cells from measles virus cytopathic effect, primary screen, measles RdRp inhibitor project, single point, MLSMR library, absorbance; Measles virus-infected cells, CPE protection; protection (pct of control), % at 4 µM; 140,000 compounds, 1.5% hits; AID 841, 2007; in the data active means protection mostly above about 24%, no sharp cut-off; inactive means mostly below about 26%
* hit, by the source's call; nt = no result shown. Compounds with a hit are over-represented: about 3.8% of the library has one in this group of screens.

SMILES | Yeast growth inh | RAM inhibit | Yeast life ext | Measles CPE
O=C1c2cccc3c([N+](=O)[O-])ccc(c23)C(=O)N1c1ccc(Cl)cn1 | -22.9 | 0.8 | 33.0* | 5.2
O=C(N/N=C/c1ccc(F)cc1)c1ccccc1 | nt | -0.8 | nt | nt
O=C(C1CC(c2ccccc2O)=NO1)N1CCc2ccccc2C1 (stereo not drawn) | -40.3 | 1.3 | -10.7 | 47.3*
C=CCn1c(SCC(=O)NC)nc2sc3c(c2c1=O)CCC3 | -16.1 | 2.2 | -10.6 | 7.4
Cc1cc(Oc2ccccc2)nc(-c2ccccc2)n1 | -5.6 | 0.8 | -19.4 | 8.2
Cc1ccc(N=Nc2ccc(O)c3ncccc23)cc1C | nt | 2.0 | nt | nt
CCOc1ccc(S(=O)(=O)Nc2ccccc2C(=O)Nc2ccccc2N2CCOCC2)cc1 | -66.5 | 8.8* | 18.3 | 19.5
Cc1ccc(NC(=O)CSc2nc(C)c(C)c(C)n2)c([N+](=O)[O-])c1 | -31.7 | 8.5* | 3.6 | 4.8
Cc1cc(C(=O)COC(=O)c2ccc[nH]c2=O)c(C)n1C | -8.7 | 2.9 | 4.9 | 17.5
CC(C)Oc1ccccc1/C=N/Nc1ccccc1[N+](=O)[O-] | -39.5 | 8.5* | -2.5 | -0.3
O=C(NCc1cccnc1)C1CCCCN1S(=O)(=O)c1ccc(F)cc1 (stereo not drawn) | -26.1 | 0.3 | 0.7 | 19.2*
CC(=O)n1cc(C(C[N+](=O)[O-])SCCN)c2ccccc21 (stereo not drawn) | 72.8* | -1.7 | -18.6 | 2.8
CCCCCCNCc1c(F)cccc1Cl | -7.6 | 1.0 | 5.0 | 57.3*
COc1cc(OC)nc(NC(=O)CS(=O)(=O)c2ccccc2)n1 | 55.5* | -1.0 | nt | 10.9
COc1ccc(S(=O)(=O)Nc2nnc(Cc3ccc(OC)c(OC)c3)s2)cc1 | nt | 3.0 | nt | nt
NC(=S)Nc1nc2ccccc2[nH]c1=O | -27.1 | 2.5 | -4.5 | 5.8
CC(C)c1ccc(NC(=O)c2snc3ccc(Cl)cc23)cc1 | -33.7 | 7.0 | -6.8 | 14.8
CC(=O)c1cc(C#N)c(N2CCCC2)nc1C | nt | 1.9 | nt | nt
Cc1cc2nc(CSc3ccccc3)cc(=O)n2[nH]1 | nt | 0.1 | nt | nt
O=C(CNCC1CCCO1)NCc1ccco1 (stereo not drawn) | nt | -0.4 | nt | nt
O=C(c1cnn2c(C(F)F)cc(C3CC3)nc12)N1CCCC1 | -4.5 | -0.9 | 107.4* | 10.9
CNCCOc1nc(N2CCOCC2)nc(C)c1[N+](=O)[O-] | -11.5 | 1.2 | 0.4 | 56.2*
COC(=O)C(=O)/C=C(\O)c1ccc(C)cc1 | -19.5 | -1.6 | 72.6* | 28.4
CN1OC(c2ccccc2)=C(CO)C1c1ccccc1 (stereo not drawn) | -33.6 | 0.9 | 51.2* | 6.6
Cc1ccc(C(c2nnnn2C2CCCC2)N2c3ccccc3CC2C)cc1 (stereo not drawn) | -12.5 | 3.1 | -2.8 | 20.1
SMILES | Yeast growth inh | RAM inhibit | Yeast life ext | Measles CPE
CCc1nnc(NC(=O)CSc2nnc(-c3ccccc3O)n2-c2ccc(C)cc2C)s1 | -47.0 | 8.5* | 1.8 | 5.9
Cc1ccc(CSC2=CS(=O)(=O)c3ccccc3N2)cc1 | -16.2 | 1.5 | -14.3 | 9.9
CCC(=O)Nc1cccc(NC(=S)NC(=O)c2ccccc2C)c1 | nt | 2.7 | nt | nt
COc1ccccc1/C=C/C=N/n1c(-c2cc(C)[nH]n2)n[nH]c1=S | -17.3 | 0.4 | -4.6 | 56.5*
CCN(CC)c1nc2ccccc2nc1C(C#N)C(=O)NCCCOC (stereo not drawn) | -4.7 | 1.2 | -10.6 | 4.6
CC(=O)Nc1ccc([C@H]2[C@H](C)CC[C@H]3C(=O)N4[C@@H](CC[C@@H](C)[C@@H]4c4ccc(NC(C)=O)cc4)C(=O)N32)cc1 | -15.9 | -0.1 | -2.6 | 7.5
COc1cc(SC#N)ccc1N=Cc1c(C)[nH]n(-c2ccc(Cl)cc2)c1=O | -18.7 | 0.8 | -1.8 | 3.5
CCOC(=O)c1sc(NC(=O)C(C)Sc2nc(N)cc(=O)[nH]2)nc1C (stereo not drawn) | nt | 1.6 | nt | nt
CCc1nnc(NS(=O)(=O)c2ccc(NC(=S)NC(=O)/C=C/c3ccccc3)cc2)s1 | -1.1 | 3.5 | -1.3 | 62.9*
Cc1cccc(NC(=O)CC2SC(=O)N(c3ccccc3)C2=O)c1 (stereo not drawn) | 50.3* | 1.1 | 14.1 | 3.9
CC(=O)Oc1ccc2c(=O)c(N3C(=O)c4ccccc4C3=O)c(C)oc2c1 | -38.7 | 0.5 | 27.8* | 15.1
CCOC(=O)C1=C(C)N=c2s/c(=C3\C(=O)Nc4ccccc43)c(=O)n2C1c1ccc2c(c1)OCO2 (stereo not drawn) | -25.6 | 10.5* | -9.7 | 1.2
COc1ccccc1NC(=O)NCC(c1ccco1)N1CCCCC1 (stereo not drawn) | nt | 1.1 | nt | nt
COc1cc(OC)c(C2=Nc3ccc(Br)cc3C(c3ccccc3)N2CC(=O)NN)cc1OC (stereo not drawn) | nt | -0.9 | nt | nt
CC(C)C(NC(=O)COc1ccccc1)C(=O)O (stereo not drawn) | -42.8 | 1.2 | -2.0 | 44.4*
CC(=O)CC(c1ccc([N+](=O)[O-])cc1)c1c(O)c2ccccc2oc1=O (stereo not drawn) | -33.6 | 0.1 | -5.4 | 36.5*
Cc1nn(CCCC(=O)Nc2cc(Oc3ccccc3)cc([N+](=O)[O-])c2)c(C)c1[N+](=O)[O-] | -8.8 | 6.4 | 0.5 | 14.9
CCN(CC)C(=O)N1CCc2ccccc21 | nt | 1.0 | nt | nt
N#CCN1CCC(c2cc(-c3ccco3)n[nH]2)CC1 | nt | 1.0 | nt | nt
S=C(NCCC(c1ccccc1)c1ccccc1)Nc1ccc(Cl)cc1 | 19.1 | 4.8 | -23.2 | 47.6*
Cc1cc(NC(=O)c2ccco2)ncc1NC(=O)Cc1ccccc1 | -37.4 | 0.6 | -13.5 | 30.9*
CCOC(=O)c1c(C)[nH]c(C(=O)COC(=O)C(C)N2C(=O)C3CCCCC3C2=O)c1C (stereo not drawn) | 15.7 | -0.5 | -11.5 | 10.8
CC1=NOC(=O)/C1=C/c1ccc(-c2ccc(Cl)cc2)o1 | 92.5* | 3.2 | -7.2 | 7.9
O=C1c2ccccc2C(=O)N1CSc1nnc2c3ccccc3n(CCc3ccccc3)c2n1 | -33.3 | 3.8 | -4.3 | 33.7
CC(=O)c1nc(-c2ccccc2)sc1C | nt | -0.1 | nt | nt
SMILES | Yeast growth inh | RAM inhibit | Yeast life ext | Measles CPE
COc1ccc(OC)c(NC(=O)COC(=O)CSc2ccc(Cl)cc2)c1 | -17.3 | -0.4 | -8.2 | 18.2*
CCC(C)(C)c1ccc(OCCCC[n+]2cccc(C)c2)c(C(C)(C)CC)c1 | nt | -2.4 | nt | nt
CCC(C)(C)n1nnnc1C(c1ccccn1)N1CCN(c2cccc(OC)c2)CC1 (stereo not drawn) | -45.2 | -0.1 | nt | 6.0
CCOc1ccccc1CNC(=O)c1cc2oc3ccccc3c2n1C | -28.1 | 2.3 | -8.7 | 76.7*
CC1=Nc2ccccc2N=C(NC(=O)c2ccccc2)C1c1ccccc1 (stereo not drawn) | nt | 1.1 | nt | nt
Cc1c(NC(=O)C(C)OC(=O)/C=C/c2ccc3c(c2)OCO3)c(=O)n(-c2ccccc2)n1C (stereo not drawn) | nt | -0.4 | nt | nt
O=C(Nc1ccc2oc(-c3ccccc3)nc2c1)c1cccnc1 | -19.1 | -1.4 | -15.2 | 58.8*
O=C(COc1ccc(Cl)cc1Cl)NCC(=O)N/N=C/c1c[nH]c2ccccc12 | -18.4 | 9.8* | 1.9 | 3.8

From PubChem BioAssay
